The results in this text go back to ChEMBL document CHEMBL4257478, “Design, synthesis and evaluation of (R)-3-(7-(methyl(7H-pyrrolo[2,3-d]pyrimidin-4-yl)amino)-5-azaspiro[2.4]heptan-5-yl)-3-oxopropanenitrile as a JAK1-selective inhibitor” (Medchemcomm, 2018).

Experiment [1] relates to Mus musculus. Kind of experiment: Antiarthritic activity in collagen-induced DBA1/J mouse arthritis model assessed as decrease in right hind ankle joint thickness administered as po qd measured on day 19 by hematoxylin-eosin staining-based assay. It is filed as functional, organism-based. Put shortly:
(§1)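 Male DBA1/J mice, 6 weeks old, immunized s.c. at the tail base with type II collagen (2 mg/mL) in complete Freund's adjuvant (1:1, 0.1 mL), then boosted at day 21 with collagen in incomplete Freund's adjuvant. Clinical scores taken twice weekly for 18 days; serum IL-6 and TNF-α measured after autopsy; right hind ankle assessed by histopathology and by micro-CT for bone surface/volume.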

Experiment [2] concerns the target T1, Tyrosine-protein kinase JAK1 (Homo sapiens, UniProt P23458). The note with it: 10 uM.
Experiment [3] deals with Mus musculus. Kind of experiment: Antiarthritic activity in collagen-induced DBA1/J mouse arthritis model assessed as decrease in paw volume administered as po qd measured on day 1 and 15 by plethysmometer.
For a further experiment, the species on record is Homo sapiens. The experiment can be described thus: Selectivity index, ratio of IC50 for human JAK2 to IC50 for human JAK1. Put shortly: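 Kinase activity assays run as a commercial service at Km ATP; IC50 values fitted from concentration-response data; ratio of JAK2 to JAK1 IC50.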
Experiment [4] deals with Mus musculus. Kind of experiment: Antiarthritic activity in collagen-induced DBA1/J mouse arthritis model assessed as decrease in clinical arthritis score administered as po qd measured twice weekly for 18 days. Format: functional, organism-based. In short, it runs like this:
as §1

The test system of experiment [5] is Mus musculus. The experiment can be described thus: Antiarthritic activity in collagen-induced DBA1/J mouse arthritis model assessed as decrease in serum IL-6 levels administered as po qd measured on day 19 by ELISA. Format: functional, organism-based. Put shortly: as §1
A general note: ELISA stands for enzyme-linked immunosorbent assay.

The test system of experiment [6] is Mus musculus. Kind of experiment: Antiarthritic activity in collagen-induced DBA1/J mouse arthritis model assessed as decrease in ratio of bone surface to bone volume of right hind ankle joint administered as po qd measured on day 19 by micro-CT analysis. Format: functional, organism-based. In short, it runs like this: as §1
For experiment [7], the system named is Mus musculus. The experiment can be described thus: Antiarthritic activity in collagen-induced DBA1/J mouse arthritis model assessed as decrease in articular surface cartilage thickness in right hind ankle joints administered as po qd measured on day 19 by hematoxylin-eosin staining-based assay. It is filed as functional, organism-based. Put shortly: as §1

Experiment [8] concerns the target Non-receptor tyrosine-protein kinase TYK2 (Homo sapiens) (UniProt P29597). The note with it: 10 uM.
Experiment [9] deals with Rattus norvegicus. Kind of experiment: Antiarthritic activity in adjuvant-induced SPF LEW/SsNSlc rat arthritis model assessed as decrease in clinical arthritis score at 5 to 20 mg/kg, po qd measured on day 14. Format: functional, organism-based. In short, it runs like this: (§2)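 Lewis rats were 10 weeks old after 2 weeks acclimation. Immunized s.c. at the tail base with 0.1 mL complete Freund's adjuvant containing 10 mg/mL heat-killed mycobacterium. From day 12 post-immunization (day 1), n=10 per group, oral dosing once daily for 14 days, vehicle corn oil. Clinical score and hind paw measured twice weekly.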

Experiment [10] deals with T2, Tyrosine-protein kinase JAK3 (Homo sapiens) (UniProt P52333).
T2 sequence (whole entry): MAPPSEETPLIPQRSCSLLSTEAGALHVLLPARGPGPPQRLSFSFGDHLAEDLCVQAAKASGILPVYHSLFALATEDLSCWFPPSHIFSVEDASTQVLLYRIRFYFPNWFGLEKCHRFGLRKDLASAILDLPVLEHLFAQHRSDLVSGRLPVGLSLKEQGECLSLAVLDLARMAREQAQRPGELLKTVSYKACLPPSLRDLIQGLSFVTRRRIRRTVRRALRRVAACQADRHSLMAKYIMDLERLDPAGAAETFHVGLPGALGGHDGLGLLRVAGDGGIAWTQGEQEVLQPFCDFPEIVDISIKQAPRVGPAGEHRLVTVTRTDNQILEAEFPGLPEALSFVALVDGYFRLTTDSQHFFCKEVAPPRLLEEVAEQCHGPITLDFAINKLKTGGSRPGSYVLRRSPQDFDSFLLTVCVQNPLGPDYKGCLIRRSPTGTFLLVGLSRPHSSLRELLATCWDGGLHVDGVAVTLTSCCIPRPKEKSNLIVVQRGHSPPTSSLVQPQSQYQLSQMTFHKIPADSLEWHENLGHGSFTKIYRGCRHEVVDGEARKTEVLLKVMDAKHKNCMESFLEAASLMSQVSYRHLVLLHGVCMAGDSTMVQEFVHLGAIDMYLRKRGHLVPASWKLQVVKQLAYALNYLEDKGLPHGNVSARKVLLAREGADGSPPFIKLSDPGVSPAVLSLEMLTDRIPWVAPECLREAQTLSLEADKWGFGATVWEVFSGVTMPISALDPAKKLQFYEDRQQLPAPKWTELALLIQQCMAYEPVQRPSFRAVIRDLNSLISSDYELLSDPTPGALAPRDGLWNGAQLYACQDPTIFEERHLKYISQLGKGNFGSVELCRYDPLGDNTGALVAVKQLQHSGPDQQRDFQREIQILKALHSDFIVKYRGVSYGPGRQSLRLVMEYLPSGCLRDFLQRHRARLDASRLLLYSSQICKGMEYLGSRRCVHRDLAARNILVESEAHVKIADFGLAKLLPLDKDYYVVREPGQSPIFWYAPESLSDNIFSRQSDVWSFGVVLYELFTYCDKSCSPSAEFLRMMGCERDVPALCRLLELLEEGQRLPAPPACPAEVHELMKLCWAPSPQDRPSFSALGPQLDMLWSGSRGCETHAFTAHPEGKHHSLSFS
The note with it: 10 uM.

The test system of experiment [11] is Mus musculus. Kind of experiment: Antiarthritic activity in collagen-induced DBA1/J mouse arthritis model assessed as decrease in infiltration of inflammatory cells in right hind ankle joints administered as po qd measured on day 19 by hematoxylin-eosin staining-based assay. It is filed as functional, organism-based. Put shortly: as §1
Experiment [12] deals with T1, Tyrosine-protein kinase JAK1. Kind of experiment: Inhibition of human JAK1 at 1 uM using GEEPLYWSFPAKKK as substrate after 40 mins in presence of [gamma-33P-ATP] by scintillation counting method relative to control.
In experiment [13] the target is Tyrosine-protein kinase JAK2 (Homo sapiens, UniProt O60674). The experiment can be described thus: Inhibition of human JAK2 at 1 uM using KTFCGTPEYLAPEVRREPRILSEEEQEMFRDFDYIADWC as substrate after 40 mins in presence of [gamma-33P-ATP] by scintillation counting method relative to control.
Experiment [14] concerns Mus musculus. The experiment can be described thus: Antiarthritic activity in collagen-induced DBA1/J mouse arthritis model assessed as decrease in right hind ankle joint thickness at 100 mg/kg, po qd measured on day 19 by hematoxylin-eosin staining-based assay. It is filed as functional, organism-based. Put shortly:
as §1

Experiment [15] concerns Mus musculus. The experiment can be described thus: Antiarthritic activity in collagen-induced DBA1/J mouse arthritis model assessed as decrease in clinical arthritis score at 100 mg/kg, po qd measured twice weekly for 18 days. Format: functional, organism-based. Put shortly:
as §1

Experiment [16] deals with Mus musculus. The experiment can be described thus: Antiarthritic activity in collagen-induced DBA1/J mouse arthritis model assessed as decrease in ratio of bone surface to bone volume of right hind ankle joint at 100 mg/kg, po qd measured on day 19 by micro-CT analysis. Format: functional, organism-based. Put shortly:
as §1

The test system of experiment [17] is Mus musculus. The experiment can be described thus: Antiarthritic activity in collagen-induced DBA1/J mouse arthritis model assessed as decrease in infiltration of inflammatory cells in right hind ankle joints at 100 mg/kg, po qd measured on day 19 by hematoxylin-eosin staining-based assay. It is filed as functional, organism-based. In short, it runs like this:
as §1

Experiment [18] concerns Mus musculus. The experiment can be described thus: Antiarthritic activity in collagen-induced DBA1/J mouse arthritis model assessed as decrease in serum TNF-alpha levels at 100 mg/kg, po qd measured on day 19 by ELISA. Format: functional, organism-based. In short, it runs like this: as §1
The subject of experiment [19] is Rattus norvegicus. The experiment can be described thus: Antiarthritic activity in adjuvant-induced SPF LEW/SsNSlc rat arthritis model assessed as decrease in clinical arthritis score at 20 mg/kg, po qd measured on day 14. Format: functional, organism-based. Put shortly:
as §2

The test system of experiment [20] is Mus musculus. The experiment can be described thus: Antiarthritic activity in collagen-induced DBA1/J mouse arthritis model assessed as decrease in paw volume at 100 mg/kg, po qd measured on day 1 and 15 by plethysmometer.
Experiment [21] deals with Rattus norvegicus. Kind of experiment: Antiarthritic activity in adjuvant-induced SPF LEW/SsNSlc rat arthritis model assessed as paw thickness at 20 mg/kg, po qd measured on day 14. Format: functional. In short, it runs like this: as §2
Experiment [22] deals with Mus musculus. Kind of experiment: Antiarthritic activity in collagen-induced DBA1/J mouse arthritis model assessed as decrease in serum IL-6 levels at 100 mg/kg, po qd measured on day 19 by ELISA. Format: functional, organism-based. In short, it runs like this: as §1
In experiment [23] the test system is Mus musculus. Kind of experiment: Antiarthritic activity in collagen-induced DBA1/J mouse arthritis model assessed as decrease in articular surface cartilage thickness in right hind ankle joints at 100 mg/kg, po qd measured on day 19 by hematoxylin-eosin staining-based assay. Format: functional, organism-based. Put shortly: as §1

Calls of active or inactive are those of the source. The rule behind the calls is not given here.

T1 sequence (P23458 whole entry): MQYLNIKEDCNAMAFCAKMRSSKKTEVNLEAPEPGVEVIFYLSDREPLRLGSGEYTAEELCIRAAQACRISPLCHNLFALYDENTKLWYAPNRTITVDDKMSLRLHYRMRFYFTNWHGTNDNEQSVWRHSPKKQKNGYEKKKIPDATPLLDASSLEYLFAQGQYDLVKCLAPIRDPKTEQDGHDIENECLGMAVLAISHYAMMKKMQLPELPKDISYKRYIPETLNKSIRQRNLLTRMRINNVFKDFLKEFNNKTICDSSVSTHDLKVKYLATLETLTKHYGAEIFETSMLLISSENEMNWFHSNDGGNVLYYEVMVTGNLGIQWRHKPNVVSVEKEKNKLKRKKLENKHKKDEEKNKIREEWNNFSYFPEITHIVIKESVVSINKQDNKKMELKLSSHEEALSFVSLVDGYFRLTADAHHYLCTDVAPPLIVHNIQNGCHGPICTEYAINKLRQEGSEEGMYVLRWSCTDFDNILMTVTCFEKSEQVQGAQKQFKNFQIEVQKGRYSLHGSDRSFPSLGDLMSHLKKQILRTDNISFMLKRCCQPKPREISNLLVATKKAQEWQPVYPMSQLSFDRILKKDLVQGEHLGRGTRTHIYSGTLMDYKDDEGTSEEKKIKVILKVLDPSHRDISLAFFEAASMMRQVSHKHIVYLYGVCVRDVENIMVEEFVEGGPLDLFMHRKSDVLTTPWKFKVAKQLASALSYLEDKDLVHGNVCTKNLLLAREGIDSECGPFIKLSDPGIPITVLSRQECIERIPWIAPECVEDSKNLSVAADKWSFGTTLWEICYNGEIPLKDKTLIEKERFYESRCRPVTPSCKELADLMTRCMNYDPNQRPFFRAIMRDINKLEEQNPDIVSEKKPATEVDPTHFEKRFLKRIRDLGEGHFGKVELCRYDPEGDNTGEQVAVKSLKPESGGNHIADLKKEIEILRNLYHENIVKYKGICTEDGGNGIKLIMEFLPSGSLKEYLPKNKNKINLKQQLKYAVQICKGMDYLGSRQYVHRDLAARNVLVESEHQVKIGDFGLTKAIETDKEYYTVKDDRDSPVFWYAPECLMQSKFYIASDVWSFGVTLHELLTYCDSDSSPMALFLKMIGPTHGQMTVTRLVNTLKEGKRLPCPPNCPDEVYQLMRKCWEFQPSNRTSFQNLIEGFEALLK
Chain of Tyrosine-protein kinase JAK2 (O60674 whole entry): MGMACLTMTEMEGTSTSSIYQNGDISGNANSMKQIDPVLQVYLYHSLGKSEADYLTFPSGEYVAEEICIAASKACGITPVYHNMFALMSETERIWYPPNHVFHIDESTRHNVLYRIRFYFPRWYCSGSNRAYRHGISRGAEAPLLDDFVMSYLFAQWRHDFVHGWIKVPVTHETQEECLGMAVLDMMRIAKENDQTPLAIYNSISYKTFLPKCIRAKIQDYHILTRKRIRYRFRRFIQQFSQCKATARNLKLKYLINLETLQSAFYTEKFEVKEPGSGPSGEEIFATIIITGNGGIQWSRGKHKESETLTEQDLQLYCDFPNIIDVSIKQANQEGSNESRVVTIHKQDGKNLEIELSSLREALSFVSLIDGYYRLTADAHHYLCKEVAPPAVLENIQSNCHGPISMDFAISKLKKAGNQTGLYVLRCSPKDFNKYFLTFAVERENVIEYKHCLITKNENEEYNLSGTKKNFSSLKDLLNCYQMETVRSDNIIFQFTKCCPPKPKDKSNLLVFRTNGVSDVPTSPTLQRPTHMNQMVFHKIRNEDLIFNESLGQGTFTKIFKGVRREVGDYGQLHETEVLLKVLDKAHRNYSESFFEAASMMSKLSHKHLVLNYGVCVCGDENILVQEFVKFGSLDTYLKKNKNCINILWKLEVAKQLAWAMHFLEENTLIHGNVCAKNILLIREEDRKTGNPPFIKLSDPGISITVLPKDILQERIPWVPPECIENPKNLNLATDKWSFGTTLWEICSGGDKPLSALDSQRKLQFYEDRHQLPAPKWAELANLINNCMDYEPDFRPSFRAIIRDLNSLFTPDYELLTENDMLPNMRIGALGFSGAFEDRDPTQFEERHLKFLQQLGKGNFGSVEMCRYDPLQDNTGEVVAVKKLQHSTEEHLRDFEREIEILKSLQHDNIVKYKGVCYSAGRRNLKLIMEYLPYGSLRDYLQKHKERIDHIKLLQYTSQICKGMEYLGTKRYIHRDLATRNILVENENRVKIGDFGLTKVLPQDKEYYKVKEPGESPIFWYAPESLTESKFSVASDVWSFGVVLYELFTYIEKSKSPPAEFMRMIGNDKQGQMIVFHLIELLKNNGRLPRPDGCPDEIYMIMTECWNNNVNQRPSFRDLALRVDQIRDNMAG
Chain of Non-receptor tyrosine-protein kinase TYK2 (Homo sapiens) (P29597 whole entry): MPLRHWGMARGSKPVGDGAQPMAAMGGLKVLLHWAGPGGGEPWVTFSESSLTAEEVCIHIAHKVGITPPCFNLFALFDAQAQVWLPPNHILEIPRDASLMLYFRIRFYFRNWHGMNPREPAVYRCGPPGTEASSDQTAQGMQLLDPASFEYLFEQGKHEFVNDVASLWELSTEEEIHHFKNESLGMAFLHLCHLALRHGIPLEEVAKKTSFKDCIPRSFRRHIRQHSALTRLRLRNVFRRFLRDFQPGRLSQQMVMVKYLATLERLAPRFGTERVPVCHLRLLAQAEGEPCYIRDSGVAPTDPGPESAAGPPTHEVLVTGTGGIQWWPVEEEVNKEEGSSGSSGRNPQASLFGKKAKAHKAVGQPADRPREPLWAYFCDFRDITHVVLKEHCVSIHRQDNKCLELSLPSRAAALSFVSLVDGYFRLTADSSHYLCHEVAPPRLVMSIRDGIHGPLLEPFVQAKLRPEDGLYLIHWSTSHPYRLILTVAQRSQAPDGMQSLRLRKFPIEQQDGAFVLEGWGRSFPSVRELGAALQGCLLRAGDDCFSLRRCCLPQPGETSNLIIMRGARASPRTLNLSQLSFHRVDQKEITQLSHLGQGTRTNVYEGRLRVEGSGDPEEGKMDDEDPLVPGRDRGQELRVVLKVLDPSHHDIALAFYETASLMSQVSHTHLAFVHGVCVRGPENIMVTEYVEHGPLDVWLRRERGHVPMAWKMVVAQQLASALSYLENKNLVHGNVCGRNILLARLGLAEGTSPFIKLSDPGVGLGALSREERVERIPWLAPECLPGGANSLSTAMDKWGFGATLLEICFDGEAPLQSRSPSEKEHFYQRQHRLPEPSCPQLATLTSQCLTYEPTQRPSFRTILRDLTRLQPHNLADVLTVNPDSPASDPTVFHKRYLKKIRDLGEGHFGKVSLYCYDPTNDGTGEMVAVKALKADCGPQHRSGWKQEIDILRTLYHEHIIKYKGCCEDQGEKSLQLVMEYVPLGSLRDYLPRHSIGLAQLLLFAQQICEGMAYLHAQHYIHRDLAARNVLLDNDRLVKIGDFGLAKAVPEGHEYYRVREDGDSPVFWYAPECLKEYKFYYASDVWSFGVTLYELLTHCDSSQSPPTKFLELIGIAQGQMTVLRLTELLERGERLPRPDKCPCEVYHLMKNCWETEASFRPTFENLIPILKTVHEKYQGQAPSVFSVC

For orientation: inhibition means the relative decrease from the control value, in per cent. Turning to `CN(c1ncnc2[nH]ccc12)[C@H]1CN(C(=O)CC#N)CC12CC2`, the Activity entry in the experiment on Mus musculus [1], in the experiment with Mus musculus [3], with Mus musculus [4], in the experiment on Mus musculus [5], in the experiment with Mus musculus [6] and in the experiment with Mus musculus [7] was “Dose-dependent effect” throughout. The Activity result with Mus musculus [11] was “Dose-dependent effect”. Moreover, the inhibition in experiment [2], in experiment [8] and in experiment [10] was 90% each time. In the experiment filed under Homo sapiens, the Ratio IC50 stood at 48. In addition, in the experiment with Rattus norvegicus [9], the result was Active.
`N#CCC(=O)NC1CN(c2ncnc3[nH]ccc23)CC12CC2` (stereo unspecified): the inhibition in experiment [12] worked out at 6%. Moreover, the inhibition at 1 µM in experiment [13] was found to be 10%.
In the case of `N#CCC(=O)N1C[C@H]2CCCN(c3ncnc4[nH]ccc34)[C@H]2C1`, the inhibition in [12] was determined as 54%.
On the same count and under the same terms, the value for `N#CCC(=O)N1CCC(Oc2ncnc3[nH]ccc23)CC1` was 35%.
As for `O=C(Nc1nc2cccc(-c3ccc(CN4CCS(=O)(=O)CC4)cc3)n2n1)C1CC1` [FILGOTINIB], the outcome with Mus musculus [14], with Mus musculus [15], in the experiment on Mus musculus [16], in the experiment with Mus musculus [17], in the experiment on Mus musculus [18] and in the experiment with Rattus norvegicus [19] was Active. Further, the outcome in the experiment with Mus musculus [20], with Mus musculus [22] and in the experiment with Mus musculus [23] was Active. For the same compound, in the experiment with Rattus norvegicus [21], the Activity came to 10.32 mm.
